Screening results as filed in PubChem.
ROMK mod: modulators of human ROMK potassium channel. P48048. Tet-inducible ROMK, thallium flux fluorescence; actives lie on both sides. B-score at 10 µM. 130,000 compounds, 2% hits;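 active means signal ratio slope over the read window, or its plate-corrected B-score, at least 3 SD from the plate mean, either direction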;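 further: B-score of the F/F0 ratio slope over 7 to 12 s after thallium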
Target sequence (P48048 whole entry, looked up): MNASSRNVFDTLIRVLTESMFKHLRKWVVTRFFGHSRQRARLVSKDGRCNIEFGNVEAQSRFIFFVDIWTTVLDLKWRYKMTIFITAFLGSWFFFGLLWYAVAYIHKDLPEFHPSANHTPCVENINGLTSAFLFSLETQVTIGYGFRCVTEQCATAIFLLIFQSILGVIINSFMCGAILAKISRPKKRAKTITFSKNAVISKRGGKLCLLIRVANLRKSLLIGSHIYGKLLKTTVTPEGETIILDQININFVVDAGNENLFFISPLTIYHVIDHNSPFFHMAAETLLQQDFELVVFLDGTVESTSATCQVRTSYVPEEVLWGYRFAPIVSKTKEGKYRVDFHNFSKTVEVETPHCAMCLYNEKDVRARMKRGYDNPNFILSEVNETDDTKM
Calb biofilm kill: mixtures killing C. albicans biofilm; C. albicans biofilm persisters + clotrimazole, fluorescence viability; primary screen in compound mixtures of four per well; 120,000 compounds, 0.02% hits; inhibition, % at 7.6 µM; AID 1242;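 active means inhibition above 30.3% in the primary screen of four-compound pools, then above 30% when the compound was retested; inconclusive means passed the primary limit but could not be retested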;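 further: compounds exposed to preformed 24 h biofilms for 48 h; 0% = untreated biofilm control and 100% = clotrimazole plus chlorhexidine kill blank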
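System: C. albicans CAF4-2 wild-type biofilms; Medium: RPMI/MOPS medium, pH 7.0; Reagent: Clotrimazole, 50 µg/mL; Times: biofilm formation 24 h, compound exposure 48 h, 37 °C; Detection: 2-h Alamar Blue fluorescence, 535/590 nm excitation/emission; Evaluation: percent inhibition of biofilm viability.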
Pf gamet viab: kills late stage P. falciparum gametocytes; inhibition, % at 10.9 µM; AID 743093; P. falciparum stage V gametocytes, ATP luminescence, 24 h; 150,000 compounds, 0.065% hits;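 active means inhibition above the mean plus 3 SD of compounds within the control limits, set per campaign, cut at about 38% in these data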;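 further: 0% = DMSO wells and 100% = medium only without gametocytes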
ROMK retest: retested hit modulating human ROMK potassium channel; shares compounds with ROMK mod; ROMK thallium flux, fluorescence ratio; hits give low values; normalized thallium flux (F/F0 slope) at 10 µM; 3,000 compounds, 54% hits; AID 1917;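 active means Flux at 10 µM at least 3 SD below or above vehicle control mean in one or both replicates; inconclusive means no clear call, values can overlap the other calls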
The depositor's hits bear a star; ? = inconclusive; / = no result shown. Only a selection was taken, and hits are over-represented in it overall.

SMILES	ROMK mod	Calb biofilm kill	Pf gamet viab	ROMK retest
COc1ccccc1NC(=O)C1CC(C)OC1=O (stereo not drawn)	/	/	22	/
COc1ccc(/C=N/Nc2nc(C(=O)O)cs2)cc1	/	/	-15	/
Cc1nnc(N/N=C\c2ccc(-c3ccccc3[N+](=O)[O-])o2)n1N	-0.27	3	18	/
O=[N+]([O-])c1ccc(N2CCOCC2)cc1O	/	21	-9	/
O=C1/C(=C/c2ccccc2)CCCc2ccccc21	/	/	-19	/
c1ccc(-c2csc3ncnc(NCc4ccccn4)c23)cc1	/	22	-7	0.056*
CCOc1cc(/C=N/n2cnnc2)cc(Br)c1O	/	/	/	0.077
CN(C(=O)CSc1ncnc2c(-c3cccs3)nsc12)C1CCCCC1	/	/	-8	/
O=C(O)CCCn1cc(NC(=O)c2c(F)cccc2F)cn1	0.047	8	20	/
COc1ccc(CCNc2cc(N3CCN(C(=O)c4ccc(C)cc4)CC3)ccc2[N+](=O)[O-])cc1OC	-0.49	4	/	/
Cc1cc(C)c(C)c(S(=O)(=O)NC(C)C(=O)O)c1C (stereo not drawn)	0.15	13	-10	/
Cc1ccc(-c2nn(-c3ccccc3)cc2C2SCC(=O)N2Cc2ccccc2)o1 (stereo not drawn)	/	/	/	0.078
COc1ccc(Cl)cc1NC(=O)c1cc(-c2ccccc2O)n[nH]1	0.044	9	1	/
Cc1c(-c2cc(C(=O)O)c3ccccc3n2)cnn1C	1.2	29	-3	/
COCCC1CCCCN1Cc1cn(-c2ccccc2)nc1-c1ccc2c(c1)OCO2 (stereo not drawn)	-4.9*	13	1	0.052*
O=C(COC(=O)c1ccccc1[N+](=O)[O-])Nc1cc(S(=O)(=O)N2CCOCC2)ccc1N1CCCC1	-0.098	18	-15	/
O=C(O)c1ccc2c(=O)n3c(nc2c1)/C(=C/c1ccccc1C(F)(F)F)CCCC3	/	26	8	/
COC(=O)c1cc(C(=O)N2CCN(c3cccc(C)c3C)CC2)cc([N+](=O)[O-])c1	2.8*	13	-27	?
COc1ccc(/C=C(\C#N)C(=O)N2CCOCC2)cc1Br	-3.7*	/	/	0.051*
CCC1SC2=NC(C)=C(C(=O)OCC(C)C)C(/C=C/c3ccccc3OC)N2C1=O (stereo not drawn)	/	/	-11	/
O=S(=O)(Nc1cccc(-c2cn3cccnc3n2)c1)c1ccc(-c2ccccc2)cc1	/	/	19	0.073
CCc1ccc([C@@H]2C[C@H]3CN(Cc4ccccc4OC)C(=O)[C@]34CCCN24)cc1	-1.7	-5	-50	/
NNC(=O)C(=O)Nc1ccc(Cl)c(Cl)c1	-12*	9	2	0.076
c1ccc(-c2nc(NCCCn3ccnc3)c3ccccc3n2)cc1	-3.6*	5	10	0.06*
O=C(NCCc1ccccc1)C(=O)NN=C1CCCC1	2.8*	/	/	0.081
SMILES	ROMK mod	Calb biofilm kill	Pf gamet viab	ROMK retest
CC(Sc1nnc(-c2ccccc2)c(-c2ccccc2)n1)C(=O)N1CCc2ccccc21 (stereo not drawn)	/	-3	/	/
COc1ccccc1Nc1nc2nonc2nc1N1CCC(C)CC1	0.45	4	16	/
CC1(C)CC(N=C2C([N+](=O)[O-])=CC=C3C2=NC2(CCCCC2)N3O)CC(C)(C)N1	/	15	-3	0.076
CN1/C(=C/C=C(C#N)C#N)C=Cc2ccccc21	/	22	21	0.047*
CN1CCN(C(=S)NC(=O)c2ccco2)CC1	/	49	-17	/
COc1cc2cc(CN(CCc3ccccc3C)C(=S)NCCCN(C)C)c(=O)[nH]c2cc1OC	-1.9	6	4	/
COc1cc2c(cc1OC)CN(c1nc(CN3CCCCC3)nc3sc4c(c13)CCCC4)CC2	-2.6*	8	-26	0.064*
O=c1c2cc(Cl)ccc2nc(-c2ccccc2)n1O	2.6	17	6	/
CCC(NC(=O)Nc1nnc(C(F)(F)F)s1)(C(F)(F)F)C(F)(F)F	-5.8*	/	/	0.062*
C#CCOCCOCCOCCNc1nc(N2CCN(C(=O)[C@H]([C@@H](C)O)n3cc(CCCCN)nn3)CC2)nc(N2CCN(C(=O)[C@H](Cc3ccc(O)cc3)n3cc(CCO)nn3)CC2)n1	2*	1	-6	0.083
Cc1cccc(N2C(=S)NC3c4ccccc4OC2(C)C3C(=O)N(C)C)c1 (stereo not drawn)	-4.4*	-1	-32	0.064*
Clc1cccc(N/N=C/c2ccc(N3CCOCC3)s2)c1	/	9	3	/
O=C(NNc1c(Cl)cncc1Cl)c1sccc1Cl	/	25	15	/
CN(C(=O)COC(=O)COc1ccc(Cl)cc1)C1CCCCC1	/	/	/	0.074
CCOc1ccccc1CNS(=O)(=O)c1ccc2[nH]c(=O)sc2c1	-3.5*	/	13	0.075
Cc1nc(SCC(=O)N(C)Cc2ccco2)c2c(C)c(C)sc2n1	/	/	/	0.072
O=C(O)c1ccc(OCCn2ccnc2)cc1	0.12	/	/	0.073
CCOC(=O)c1cc2ccccc2n1CCN(CC)CC	5*	/	/	?
O=C(NNC(=O)c1nc2ccccc2[nH]1)OCc1ccccc1	/	/	1	/
CCN(CC)c1ccc(/C=C2/C(=O)ON=C2C)cc1	-5.7*	6	0	0.036*
CC(=O)Nc1ccc(NC(=O)CSc2nc(C)nc3sc(C)c(C)c23)cc1	-0.13	7	3	/
Cc1ccc(CSCC(=O)NCc2ccc(F)cc2)cc1	-0.24	15	9	/
Cc1ccc(C(C)C)c(OCC(O)CN2CCN(CCO)CC2)c1 (stereo not drawn)	/	12	/	/
COc1ccc(N=C2O/C(=C/c3sc(=S)n(CC4CCCO4)c3O)N=C2C#N)cc1 (stereo not drawn)	/	8	-14	0.055*
COc1ccc2nc(-c3ccc(Cl)cc3)cc(C(=O)O)c2c1	-0.014	19	18	/
SMILES	ROMK mod	Calb biofilm kill	Pf gamet viab	ROMK retest
CCOC(=O)c1c(N/C=C(\C#N)c2nc(-c3ccc(OC(C)=O)cc3)cs2)sc2c1CCC2	/	/	-8	/
COc1ccccc1CCNCc1ccc(OC)c(OCc2ccccc2)c1	/	/	/	0.065*
N#C/C(C(N)=O)=C1/CCCN1Cc1ccccc1	/	/	0	/
C/C=C/c1c(F)c(F)c(Oc2ccc(C(=O)O)cc2)c(F)c1F	3.8*	/	-3	0.09
O=C(CSc1nnc(Cc2ccccc2)o1)c1cc(F)ccc1F	-0.17	10	-15	/
CC1(C)CC2(C)OC(=N)C1(C#N)C2(C#N)C#N (stereo not drawn)	/	18	5	/
CCCc1noc2c1C(c1ccoc1)C(C#N)=C(N)N2 (stereo not drawn)	-2.6*	/	/	/
Cc1ccc(-n2sc3ccccc3c2=O)cc1S(=O)(=O)N1CCCCC1	0.25	/	-22	/
CC(=O)c1cn(C2OC(CO)C3OC(C)(C)OC32)c(=O)n(C)c1=O (stereo not drawn)	/	/	-12	/
O=C(NC1CCCCCCC1)C1c2ccccc2C(=O)N1Cc1ccco1 (stereo not drawn)	/	/	/	?
O=C(Nc1nnc(-c2ccc(F)cc2)o1)c1cccc([N+](=O)[O-])c1	-1.6	21	/	/
O=C(CCSc1nc(-c2ccco2)cc(C(F)(F)F)n1)N1CCCc2ccccc21	-0.92	/	/	/
CC1CCN(CCCCOc2cccc(Br)c2)CC1	-1.2	12	/	/
O=C(Cc1ccccc1)Nc1ccc(N2CCCC2)cc1	0.037	/	0	/
COc1cc2c(cc1OC)CN(c1nc(CN3CCOCC3)nc3sc4c(c13)CCCC4)CC2	-2.4	3	/	/
O=c1c2ccccc2sn1-c1ccccc1	-1.7	/	28	/
COc1cc(C(=O)N/N=C/c2cc([N+](=O)[O-])cs2)cc(OC)c1OC	4.1*	7	-14	0.088
COc1ccc2[nH]c(=O)c(CN(CC3CCCO3)C(=O)Nc3ccc(F)cc3)cc2c1 (stereo not drawn)	/	/	/	0.061*
